Measurements taken from article PMC12005346 (ACS chemical neuroscience, 2023).
Where a name gives a salt, the structure may show the parent alone. *1 amine or outer side, *2 acyl side, *3 side chain or, on linkers, in order; H or OH if unused. Where a SMILES comes first, the peptide text is derived from it. Bridges are numbered along the chain shown (N, C = ends). Roman numbers before positions name the chains, in order. [ ]: non-standard residue; d: D form. Piperazine(1,4-diyl) = C1CN([*:2])CCN1[*:1]; Phe(4-F) = N[C@@H](Cc1ccc(F)cc1)C(=O)O; Dmt = Cc1cc(O)cc(C)c1C[C@H](N)C(=O)O; oXylylene = c1ccc(C[*:2])c(C[*:1])c1

How the values were obtained:
[1] = target: human KOR expressed in CHO cells (Homo sapiens, UniProt P41145); assay: 35S-GTPγS coupling assay at KOR; type: biochemical
Method in brief: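 Test compounds stimulated 35S-GTPγS coupling at human MOR, DOR or KOR expressed in CHO cells. Reference agonists were included to validate the assay: DAMGO for MOR, SNC80 for DOR and U50,488 for KOR. EC50 and EMAX were calculated separately for each independent experiment and reported as mean ± SEM of N ≥ 3 experiments.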

[2] = test system: formalin-induced pain; assay: Formalin test; type: in vivo, mouse; conditions: s.c. hind paw 100 nmol/20 μL, 15 min before formalin
Method in brief: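 Test compound (100 nmol/20 μL) was injected s.c. into the left dorsal hind paw 15 min before formalin (1% in saline, 20 μL/paw) in the same paw. Vehicle was DMSO/saline 1:5 v/v, […] s.c. Total licking/biting time was scored in the early and late phases. Analysis was two-way ANOVA with Tukey's test.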

[3] = test system: dependence and withdrawal; assay: Naloxone-precipitated withdrawal; type: in vivo, CD-1 mice; conditions: 3.2 mg/kg s.c. repeated dosing, naloxone 30 mg/kg i.p. on day 4
[4] = test system: response to thermal nociceptive stimuli; assay: Hot plate test after i.c.v. administration; type: in vivo, mouse; conditions: i.c.v. 0.6 nmol/10 μL, 90 to 120 min after administration
Method in brief: (§1)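 Mice received test compound i.c.v. at 0.6 nmol/10 μL. Vehicle was DMSO/saline 1:5 v/v, 10 μL/mouse. Hot plate and tail flick responses to thermal stimuli were recorded as a time course starting 15 min after dosing and expressed as % MPE. Groups were N = 12 or 7. Analysis was two-way ANOVA with Tukey's test versus vehicle.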

[5] = test system: response to thermal nociceptive stimuli; assay: Tail flick test after i.c.v. administration; type: in vivo, mouse; conditions: i.c.v. 0.6 nmol/10 μL, 90 to 120 min after administration
Method in brief: as §1

Sequence of human KOR expressed in CHO cells (P41145 whole entry): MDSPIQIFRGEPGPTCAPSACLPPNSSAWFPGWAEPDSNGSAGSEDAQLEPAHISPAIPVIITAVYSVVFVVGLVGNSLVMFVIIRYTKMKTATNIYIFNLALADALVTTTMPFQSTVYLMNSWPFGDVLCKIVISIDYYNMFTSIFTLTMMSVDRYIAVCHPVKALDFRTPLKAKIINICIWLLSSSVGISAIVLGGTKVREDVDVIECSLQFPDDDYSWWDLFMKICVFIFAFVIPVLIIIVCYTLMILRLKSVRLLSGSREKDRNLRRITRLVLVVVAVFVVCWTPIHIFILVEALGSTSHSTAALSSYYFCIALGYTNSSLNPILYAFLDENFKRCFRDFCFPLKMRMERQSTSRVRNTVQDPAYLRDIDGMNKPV

Cc1cc(O)cc(C)c1C[C@H](N)C(=O)N[C@@H]1CSCc2ccccc2CSC[C@@H](NC(=O)[C@@H](N)Cc2c(C)cc(O)cc2C)C(=O)NCC(=O)N[C@@H](Cc2ccc(F)cc2)C(=O)N2CCN(CC2)C(=O)[C@H](Cc2ccc(F)cc2)NC(=O)CNC1=O [MJ4, 2 TFA c(Dmt-D-Cys-Gly-P-F-Phe)2-piperazine o-Xylene] (I: H-[Dmt][dC]G[Phe(4-F)] / II: H-[Dmt][dC]G[Phe(4-F)]; linker I:2-II:2 via oXylylene; linker I:C-II:C via Piperazine(1,4-diyl))
KOR agonist activity, in words [1]: more potent agonist activity | licking/biting behavior induced by formalin, early phase [2]: did not change the effects induced by formalin | licking/biting behavior induced by formalin, late phase [2]: did not change the effects induced by formalin

CN1CC[C@]23c4c5ccc(O)c4O[C@H]2[C@@H](O)C=C[C@H]3[C@H]1C5 [morphine]
urine/feces output in naloxone-precipitated withdrawal [3]: comparable urine/feces output

biphalin
antinociceptive effect (% MPE), hot plate [4]: antinociceptive effects steadily decrease | antinociceptive effect (% MPE), tail flick [5]: antinociceptive effects steadily decrease
